The list is not random: actives were taken first. Their share in the collection is about 1.7%.
Neddyl block: inhibitors of cullin neddylation, primary screen, biochemical, TR-FRET, uHTS, NAE and Ubc12; 360,000 compounds, 0.58% hits; inhibition, % at 25 µM; in the data active = inhibition above about 36%
Pemphigus Ab inh: inhibitors of pemphigus antibody binding to DSG3, primary screen, biochemical, bead-based, flow cytometry, scFv-GFP | Desmoglein-3 (Homo sapiens), P32926 | DSG3-coupled beads, scFv-anti-DSG3-GFP binding; stronger effect = lower value | binding (percent of control), % at 10 µM | 310,000 compounds, 0.48% hits | AID 588358, 2011;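 active = binding more than 3 SD below its plate's average and above zero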
Efflux pump mplx: inhibitors of Candida efflux pumps in yeast, primary screen, S. cerevisiae, Nile Red, multiplex; S. cerevisiae Candida pump triplex; inhibition, % at 10 µM; 330,000 compounds, 0.44% hits; AID 485275, 2010;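 active = plate passing quality check with inhibition over a set limit, or well fluorescence over plate mean plus 4 SD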;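 note: Nile Red retained in pooled yeast measured as flow cytometry median fluorescence; 0% = buffer negative control and 100% = Enniatin B positive control; higher means more Nile Red kept so more efflux inhibition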
Arrestin-AP2 inh: inhibitors of beta-arrestin/AP2 binding, primary screen, biochemical, GPCR trafficking, flow cytometry; inhibition, % at 10 µM; FITC-arrestin peptide / GST-AP2 beads; AP2 beta2 appendage carries R879A mutation; AID 504490, 2011; beta-arrestin 1 C-terminal peptide binding to AP2 beta2-adaptin appendage (human); 340,000 compounds, 0.31% hits;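 active = inhibition above a set limit, near 3 SD of compounds lacking own fluorescence, cut at about 54% in these data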;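 note: plate controls were DMSO wells for no effect and 5 µM unlabelled arrestin peptide for full effect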
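System: GST-AP2 R879A glutathione beads; medium: PBS, Tween 20 0.05%, BSA 0.1%; reagent: fluorescein-tagged arrestin peptide at 50 nM final; schedule: pre-incubation 12 min, peptide binding 1 h, room temperature; detection: flow cytometry, FL1 (488/535 nm); read-out: inhibition as reduced fluorescein signal on beads, percent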
Arr-AP2 CP1: inhibitors of arrestin peptide binding to AP2, confirmation, biochemical, cherry pick 1, flow cytometry beads. inhibition, % at 10 µM. 1,300 compounds, 2% hits. AID 504908, 2011. shares compounds with Arrestin-AP2 inh. GST-AP2 beads, FITC arrestin peptide binding; GST-fused beta2-adaptin appendage, R879A mutant;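 active = inhibition above a set limit, roughly 3 SD of non-fluorescent compound noise, cut at about 38% in these data; inactive = inhibition at or below that limit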;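 note: loss of bead fluorescence from 50 nM FITC arrestin peptide bound to appendage; 0% = negative control wells and 100% = excess unlabelled arrestin peptide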
Target sequence (P63010 whole entry, looked up, the tested form may be a part, one chain of several): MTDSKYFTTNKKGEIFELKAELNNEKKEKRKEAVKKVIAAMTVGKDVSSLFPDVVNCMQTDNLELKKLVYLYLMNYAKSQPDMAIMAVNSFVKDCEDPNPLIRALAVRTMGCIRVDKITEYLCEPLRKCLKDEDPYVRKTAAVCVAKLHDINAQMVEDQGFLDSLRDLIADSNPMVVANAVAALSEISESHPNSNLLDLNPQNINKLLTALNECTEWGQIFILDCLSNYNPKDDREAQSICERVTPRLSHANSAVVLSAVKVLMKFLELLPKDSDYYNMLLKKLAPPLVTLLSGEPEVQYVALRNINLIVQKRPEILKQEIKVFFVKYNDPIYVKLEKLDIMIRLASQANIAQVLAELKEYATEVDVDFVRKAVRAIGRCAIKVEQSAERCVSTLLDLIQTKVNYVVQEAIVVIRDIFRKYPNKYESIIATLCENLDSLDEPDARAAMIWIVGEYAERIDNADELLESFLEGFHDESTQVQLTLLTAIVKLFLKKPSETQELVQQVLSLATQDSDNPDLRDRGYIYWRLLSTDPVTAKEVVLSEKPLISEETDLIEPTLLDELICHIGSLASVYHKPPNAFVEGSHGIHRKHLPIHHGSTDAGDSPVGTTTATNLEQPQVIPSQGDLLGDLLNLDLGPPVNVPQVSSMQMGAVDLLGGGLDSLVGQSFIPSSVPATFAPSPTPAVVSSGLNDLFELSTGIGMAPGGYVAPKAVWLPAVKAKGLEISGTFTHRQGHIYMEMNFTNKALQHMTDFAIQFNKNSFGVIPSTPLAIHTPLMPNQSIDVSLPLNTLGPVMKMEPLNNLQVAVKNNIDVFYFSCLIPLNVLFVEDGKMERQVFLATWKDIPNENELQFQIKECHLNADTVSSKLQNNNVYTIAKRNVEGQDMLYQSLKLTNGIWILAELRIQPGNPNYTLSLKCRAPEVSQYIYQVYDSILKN
GST GSH counter: GST-fluorescein capture on glutathione beads, confirmation, artefact control for arrestin-AP2 inhibitor project, biochemical, cherry pick 1, flow cytometry | shares compounds with Arrestin-AP2 inh | AID 588338, 2011 | 1,300 compounds, 2% hits | GST-fluorescein binding to GSH beads, fluorescence, counter-screen | inhibition, % at 10 µM;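 active = inhibition above 50%, about 3 SD of the inhibition seen with non-fluorescent compounds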;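 note: fluorescein maleimide labelled GST captured on 4 micron glutathione beads; higher means more loss of bead fluorescence from quenching or blocked binding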
Starred values were filed as active, the others as inactive; . = no result given.

SMILES	Neddyl block	Pemphigus Ab inh	Efflux pump mplx	Arrestin-AP2 inh	Arr-AP2 CP1	GST GSH counter
CC(C(=O)N1CCc2ccccc21)n1cnc2c1c(=O)n(C)c(=O)n2C (centres undefined)	-11	108	0	-3	.	.
COc1cccc(C(=O)OCC(=O)c2c(N)n(C)c(=O)n(C)c2=O)c1	13	117	0	2	-10	-4
COc1ccc(C(=O)OCC(=O)c2c(N)n(C)c(=O)n(C)c2=O)c(OC)c1OC	-18	.	0	20	0	-2
Cc1cc(NC(=O)c2c(F)cccc2F)n(-c2nc3ccccc3[nH]2)n1	14	98	0	13	11	-4
O=C(COC(=O)C1(c2ccccc2F)CCCC1)NCc1cccs1	-5	110	0	58*	-3	-5
COc1cc2c(cc1NC(=O)CN(C)Cc1ccc(OC)c(OC)c1)oc1ccccc12	19	99	0	18	0	-10
CC(=O)Nc1cccc(C(=O)NC(C)c2ccc(-n3ccnc3)cc2)c1 (centres undefined)	3	.	0	13	.	.
COc1ccc(/C=C2\SC(=S)N(CCCCCC(=O)Nc3cc(C)on3)C2=O)cc1OC	11	89	0	-4	.	.
O=S1(=O)CCN(C2CCCCCCC2)CC1	4	97	.	.	.	.
CN(CC(=O)NCCc1ccc(S(N)(=O)=O)cc1)S(=O)(=O)c1cccc2nsnc12	-34	110	0	80*	-1	-10
O=C(Oc1ccc2ccc(=O)oc2c1)N1CCOCC1	27	105	0	55*	1	-9
CCCCCCNS(=O)(=O)c1nc2nc(C)cc(C)n2n1	-8	101	0	31	.	.
Cc1ccc(F)cc1CNC(=O)C1CCC(=O)N(CCc2ccccc2)C1 (centres undefined)	6	97	0	2	5	-2
COc1ccc(-c2cn3cccnc3n2)cc1NC(=O)c1cc(OC)c(OC)c(OC)c1	.	87	0	13	.	.
CCN(CC)S(=O)(=O)c1ccc(NC(=O)c2ccc(N(C)S(C)(=O)=O)cc2)cc1	-2	.	0	-8	.	.
COc1ccc2oc(C(=O)OCC(=O)N(C)C3CCS(=O)(=O)C3)c(C)c2c1 (centres undefined)	.	106	0	37	.	.
COc1ccc(CC2(CO)CCN(Cc3ccc4nsnc4c3)CC2)cc1	-6	123	0	6	.	.
Cc1ccc2c(CN(C)Cc3ccccc3)cc(=O)oc2c1C	-13	64*	0	-2	.	.
CN(C)C1(CNC(=O)c2cccc(S(=O)(=O)Nc3ccc(Br)cc3)c2)CCCCC1	11	123	0	-7	0	2
CCOC(=O)COc1ccc2c(C#N)c3ccccn3c2c1	.	100	.	56*	-11	-1
CC(C)Cn1c(N)c(C(=O)COC(=O)c2ccccc2F)c(=O)n(C)c1=O	-5	99	0	4	-1	0
COc1cc(OC)cc(C(=O)NC(C(=O)NNC(=O)c2ccc(C)cc2)C(C)C)c1 (centres undefined)	-8	97	0	63*	4	-2
COC(=O)c1ccc(CN2CCC(Oc3ccc(C(=O)N4CCCCC4)cc3)CC2)cc1	-1	113	0	-10	.	.
COc1ccc(NC(=O)CN(C)CC(=O)N2CC(=O)Nc3ccccc32)cc1	10	97	0	-5	.	.
COc1cccc(NC(=O)CCCn2c(=O)[nH]c3ccccc3c2=O)c1	3	104	0	27	2	-2
COC(=O)c1c(NC(=O)c2ccco2)sc(C(=O)N2CCCC2)c1C	5	103	0	3	.	.
